From PubChem
CHO parental Ca: signal in parental CHO cells, OX1R antagonist counter-screen. parental CHO-K1, ATP-induced calcium, Fluo-8 fluorescence. inhibition, % at 5.6 µM. actives 0.63% (n = 330,000);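 active means inhibition above that plate's mean sample inhibition plus 3 SD, cut at about 26% in these data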;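 further: 0% = ATP-challenged DMSO wells and 100% = DMSO wells without ATP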
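Test system: untransfected parental CHO cell line. Compound: one dose, 5.6 µM nominal. Detection: intracellular calcium via Fluo-8 no-wash fluorescent dye. Measure: % inhibition. Benchmarks: ATP-challenged DMSO wells low, unchallenged DMSO wells high.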
OX1R antag-1: antagonists of human orexin 1 receptor (OX1R) | O43613 | OX1R-expressing cells, FRET antagonist read-out | inhibition, % at 6.6 µM | actives 1.8% (n = 330,000); in the data active means inhibition mostly above about 38%, no sharp cut-off; inactive means mostly below about 40%;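 further: 0% = agonist challenge alone and 100% = reference antagonist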
Target sequence (O43613 whole entry, looked up): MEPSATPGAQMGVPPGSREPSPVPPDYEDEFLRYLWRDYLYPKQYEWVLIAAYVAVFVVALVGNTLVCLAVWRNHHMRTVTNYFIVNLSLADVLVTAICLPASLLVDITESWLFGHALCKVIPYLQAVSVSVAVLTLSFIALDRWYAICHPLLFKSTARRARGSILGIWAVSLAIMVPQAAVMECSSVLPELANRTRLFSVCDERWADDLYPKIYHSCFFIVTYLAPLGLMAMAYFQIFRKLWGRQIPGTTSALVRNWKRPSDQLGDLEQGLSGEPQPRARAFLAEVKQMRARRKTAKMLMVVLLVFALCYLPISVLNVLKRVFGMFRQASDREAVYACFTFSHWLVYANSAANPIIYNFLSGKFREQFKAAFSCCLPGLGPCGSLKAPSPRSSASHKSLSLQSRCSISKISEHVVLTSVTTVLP
TAAR1 antag: antagonists of human TAAR1 | Q96RJ0 | CHO RD-HGA16 TAAR1, Fluo-8 calcium fluorescence, antagonist | inhibition, % at 3 µM | actives 1.5% (n = 360,000) | AID 624466;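 active means inhibition above a per-plate cutoff, the mean inhibition of test compounds on that plate plus 3 SD, cut at about 49% in these data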;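 further: 0% = DMSO plus EC80 beta-PEA response and 100% = DMSO alone without agonist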
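Test system – hTAAR1-expressing CHO RD-HGA16 cells, Gα16-coupled · Also added – β-PEA at EC80 concentration, post-compound challenge · Compound – 3 µM, single point · Incubation – dye loading 75 min at 37 °C, then 30 min room temperature · Measured by – Fluo-8 intracellular calcium dye fluorescence, real-time kinetic reads · Benchmarks – vehicle and agonist controls · Replicates – singlicate, one well per test compound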
GPR7 antag: antagonists of human GPR7 (neuropeptides B/W receptor 1) | inhibition, % at 4.4 µM | actives 1.1% (n = 290,000) | AID 1861 | GPR7-expressing cells, fluorescence antagonist assay | P48145; in the data active means inhibition above about 16%, passing the limit was not always enough;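 further: cells stimulated with the agonist NPW; 0% = agonist with vehicle and 100% = vehicle without agonist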
OX1R antag-2: human HCRTR1 antagonism; O43613; AID 434989; inhibition, % at 5 µM; CHO/OX1R cells, Fluo-8 calcium fluorescence, orexin A; actives 0.43% (n = 330,000);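 active means inhibition above its plate's threshold, mean inhibition of all tested compounds on the plate plus 3 SD, cut at about 37% in these data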;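 further: 0% = orexin A challenge wells and 100% = SB-334867-A antagonist wells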
TAAR1 agonist: agonists of human TAAR1 | actives 0.99% (n = 360,000) | CHO RD-HGA16 TAAR1, Fluo-8 calcium fluorescence; vehicle wells 0%, saturating PEA agonist 100% | Q96RJ0 | activation, % at 3 µM;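 active means activation above the mean activation of all test compounds in the run plus 3 SD, cut at about 38% in these data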
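Test system: RD-HGA16 (CHO) cells co-expressing Gα16 and hTAAR1 | Doses: Single dose, 3 µM | Schedule: 17-24 h seeding, 75 min 37 °C dye, 30 min RT | Evaluation: % activation from peak over basal fluorescence ratio, DMSO-to-PEA scaled | Technique: Kinetic Fluo-8 calcium fluorescence | Benchmarks: Low control DMSO, high control PEA (EC100)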
OX1R Fluo8 conf: OX1R (human) antagonism, confirmed | CHO/OX1R cells, orexin A calcium Fluo-8 fluorescence | inhibition, % at 5 µM | shares compounds with OX1R antag-2 | actives 38% (n = 1,100) | AID 492963; in the data active means inhibition above about 29%;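 further: 0% = agonist challenge alone and 100% = reference antagonist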
CHO Ca counter: counter-screen: parental CHO calcium response change, triplicate; shares compounds with OX1R antag-2; parental CHO-K1, ATP-induced calcium, Fluo-8 fluorescence; inhibition, % at 5.6 µM; actives 9.3% (n = 1,100);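 active means inhibition above a per-plate limit, the mean inhibition of that plate's test compounds plus 3 SD, cut at about 25% in these data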;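 further: 0% = ATP challenge with DMSO and 100% = DMSO without ATP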
* = called active by the depositor; nt = no result given. A selection: hits, their analogues and other compounds. The true share with any hit is near 4.5%.

SMILES	CHO parental Ca	OX1R antag-1	TAAR1 antag	GPR7 antag	OX1R antag-2	TAAR1 agonist	OX1R Fluo8 conf	CHO Ca counter
Cc1occc1C(=O)N=Nc1c(O)n(C)c2ccccc12	-9	37	-12	-11	-17	1	nt	nt
CC(C)c1cccc(C(C)C)c1NC(=O)CN(C)C1CCS(=O)(=O)C1 (stereo unspecified)	-14	-1	-17	nt	-4	1	nt	nt
O=C(CSc1nc2ccccc2[nH]1)Nc1ccccc1N1CCOCC1	-1	75	-16	-14	38	7	35*	-9
CCC1(c2ccc(F)cc2)NC(=O)N(CC(=O)N2c3ccccc3NC(=O)CC2C)C1=O (stereo unspecified)	-6	1	9	nt	-8	-1	nt	nt
CC(C)c1ccc(CNc2cc(N3CCCC3)ccc2[N+](=O)[O-])cc1	8	8	-8	1	53*	1	-7	39*
COc1ccc(N2CCN(C(=O)CCc3ccc(S(=O)(=O)NCC(C)C)cc3)CC2)cc1	-4	7	-8	2	-7	16	nt	nt
Cc1cc(-c2nnc3n2N=C(c2ccc(-c4ccccc4)cc2)CS3)n[nH]1	17	4	36	3	57*	45*	8	-4
COC(=O)c1ccc(/C(O)=C(\C#N)c2nc3ccccc3s2)cc1	7	50	-1	-9	-11	12	nt	nt
Cc1ccc(C)c(NS(=O)(=O)c2cc(C(=O)NCCSC3CCCCC3)ccc2C)c1	-9	17	30	-15	51*	2	-1	-15
CCCc1c(-c2ccc(Cl)cc2)ncn1Cc1ccccc1OC	nt	nt	-2	nt	nt	4	nt	nt
COc1ccc(CCNc2c(C)c(C)nc3ncnn23)cc1	16	11	21	18	45*	10	25	77*
CCCCOc1ccc(S(=O)(=O)N2CCCCCC2)cc1	5	-1	-6	7	42	2	-14	13
O=C(CN1C(=O)c2cccc([N+](=O)[O-])c2C1=O)NCc1ccccc1	-12	19	-6	-3	-16	1	nt	nt
CN1C(=O)C2C3c4ccccc4C(c4ccccc43)[C@@H]2C1=O (stereo partly specified)	-3	9	-6	0	-18	4	nt	nt
O=C(CSc1ncc(-c2ccc(F)cc2)n1Cc1ccco1)Nc1nccs1	12	46	40	-1	22	46*	16	-9
Cc1noc(C)c1COc1ccc(C(=O)OCC(=O)N2c3ccccc3NC(=O)C2(C)C)cc1	-13	16	67*	0	29	31	47*	5
Cc1oc(C(C)(C)C)cc1C(=O)NCc1ccc2c(c1)OCO2	-13	1	-13	-8	-9	3	nt	nt
CCC(C)NS(=O)(=O)c1ccc(S(=O)(=O)N(CC(=O)Nc2ccccc2)Cc2ccco2)cc1 (stereo unspecified)	-1	4	22	-3	49*	14	0	-5
CN1CCN(C(c2cccnc2)c2ccc3cccnc3c2O)CC1 (stereo unspecified)	-30	-4	nt	-6	-10	nt	nt	nt
c1ccc(Cn2cc(CSc3ccccc3)nn2)cc1	-8	31	0	nt	-16	1	nt	nt
C[C@H]1CN(S(=O)(=O)C(C)(C)C)[C@H](CCO)/C1=C\CCO	nt	nt	-22	nt	nt	1	nt	nt
O=C(c1ccc(S(=O)(=O)N2CCCCC2)cc1)N1CCCC(C(F)(F)F)C1 (stereo unspecified)	-3	17	-25	nt	-1	10	nt	nt
O=S(=O)(Nc1cccnc1Cl)c1ccc2c(c1)OCCO2	-3	12	10	-11	-2	1	nt	nt
O=C1CC(NCc2ccccc2F)C(=O)N1c1ccccc1 (stereo unspecified)	5	1	14	-2	43*	10	-2	-4
CNc1ccc(Oc2c(F)c(F)nc(F)c2F)cc1	5	7	-2	8	29	0	-5	4
SMILES	CHO parental Ca	OX1R antag-1	TAAR1 antag	GPR7 antag	OX1R antag-2	TAAR1 agonist	OX1R Fluo8 conf	CHO Ca counter
C/C(=N\NC(=O)c1ccc(-c2ccccc2)cc1)C1C(=O)c2ccccc2C1=O	8	64	-18	1	-9	8	nt	nt
COc1ccc(CNC(=O)[C@H](C)N2C(=O)N3CCc4c([nH]c5ccc(OC)cc45)[C@@]3(C)C2=O)cc1	-19	16	30	8	-32	12	nt	nt
Cc1nn(C)c(C(=O)Nc2ccc(Cl)c([N+](=O)[O-])c2)c1Cl	3	5	6	-5	36	3	2	0
CSc1cc(C)c(OCC(=O)Nc2ccc(NC(C)=O)cc2)c(C)c1	-9	34	9	2	28	0	14	-1
Cc1ccc(-c2nc3c(C)cc(Br)cn3c2Cc2ccccc2C(F)(F)F)cc1	nt	nt	5	nt	nt	0	nt	nt
Cc1c(C(=O)N(C)Cc2ccccc2)oc2ccc(S(=O)(=O)N3CCCC3)cc12	-9	17	-11	-1	-18	15	nt	nt
Cc1ccc(Oc2c(F)c(F)nc(N3CCCC3)c2F)cc1	1	21	6	-6	-11	0	nt	nt
C[C@H](c1ccccc1)N1C[C@@H](COCc2ccccc2)Oc2cccc(Oc3ccc(F)cc3)c2S1(=O)=O	nt	nt	-5	nt	nt	3	nt	nt
O=C(Nc1cccnc1)c1cc(-c2cccs2)on1	-1	18	10	7	-18	6	nt	nt
CCCn1nc(NS(=O)(=O)c2cccc3nonc23)c2cc3cc(C)ccc3nc21	-16	33	-9	-8	-11	0	nt	nt
Cc1ccc(C)c(CNc2ccc(S(=O)(=O)N3CCCCC3)cc2)c1	7	3	12	nt	44*	8	-6	53*
Cc1cccc(-c2nnc(-c3cccc(NC(=O)Cc4cccs4)c3)o2)c1	25	37	74*	-11	65*	11	0	-12
C[C@H](CO)NC(=O)c1nc[nH]c1C(=O)N[C@@H](C)c1ccccc1	nt	nt	-16	nt	nt	1	nt	nt
c1cncc(-c2csc(-c3cccnc3)n2)c1	1	9	8	1	-1	0	nt	nt
O=C(/C=C(\Nc1ccc(Br)c(F)c1)c1ccccc1)c1ccccc1	nt	nt	-20	nt	nt	0	nt	nt
